Sampled rows, rich in hits. Any-hit rate of the full collection: about 12%.
KCC2 mod – KCC2 (human) Cl- transport modulation; Q9H2X9; KCC2 cells, thallium flux FluoZin-2 fluorescence; B-score of Tl+ flux slope (higher = more flux/activation; lower = inhibition) at 10 µM; 190,000 tested, 2.2% active;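 active means thallium flux slope and its plate-corrected score both differing from the plate sample mean at a set confidence after two filtering rounds, in either direction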;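 further: slope of fluorescence scaled to starting intensity during 10 to 20 s after thallium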
Target sequence (Q9H2X9 whole entry, looked up): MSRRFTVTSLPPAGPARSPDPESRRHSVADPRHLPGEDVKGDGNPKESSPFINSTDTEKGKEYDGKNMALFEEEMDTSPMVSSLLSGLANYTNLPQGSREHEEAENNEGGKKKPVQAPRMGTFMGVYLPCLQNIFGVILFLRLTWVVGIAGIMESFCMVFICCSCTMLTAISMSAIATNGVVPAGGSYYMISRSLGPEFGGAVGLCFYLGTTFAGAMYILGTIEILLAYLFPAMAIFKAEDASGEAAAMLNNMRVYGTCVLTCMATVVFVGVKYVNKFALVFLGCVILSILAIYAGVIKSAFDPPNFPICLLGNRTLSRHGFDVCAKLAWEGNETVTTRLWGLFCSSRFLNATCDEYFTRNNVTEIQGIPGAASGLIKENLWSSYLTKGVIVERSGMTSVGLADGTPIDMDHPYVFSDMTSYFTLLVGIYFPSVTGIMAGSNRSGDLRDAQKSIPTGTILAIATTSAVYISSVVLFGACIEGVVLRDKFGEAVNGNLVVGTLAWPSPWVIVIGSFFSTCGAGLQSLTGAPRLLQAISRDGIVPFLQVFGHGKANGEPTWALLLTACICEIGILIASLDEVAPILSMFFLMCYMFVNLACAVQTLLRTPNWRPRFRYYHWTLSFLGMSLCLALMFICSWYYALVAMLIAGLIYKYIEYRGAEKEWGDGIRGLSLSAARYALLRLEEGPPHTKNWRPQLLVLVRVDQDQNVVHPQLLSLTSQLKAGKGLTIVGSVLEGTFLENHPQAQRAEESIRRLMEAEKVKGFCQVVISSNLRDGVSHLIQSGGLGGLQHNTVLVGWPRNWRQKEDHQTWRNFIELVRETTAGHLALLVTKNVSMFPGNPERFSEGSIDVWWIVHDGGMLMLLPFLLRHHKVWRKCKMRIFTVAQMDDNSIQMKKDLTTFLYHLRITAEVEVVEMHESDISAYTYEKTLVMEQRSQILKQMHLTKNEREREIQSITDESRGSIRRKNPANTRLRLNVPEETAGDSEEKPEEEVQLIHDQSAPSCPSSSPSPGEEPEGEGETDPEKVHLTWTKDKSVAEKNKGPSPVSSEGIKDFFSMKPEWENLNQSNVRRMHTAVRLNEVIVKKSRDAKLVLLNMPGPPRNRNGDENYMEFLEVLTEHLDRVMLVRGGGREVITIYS
Diaph inh CS – counter-screen for diaphorase-based assays: diaphorase inhibitors and chemical oxidizers; 190,000 tested, 0.69% active; diaphorase resazurin-to-resorufin fluorescence, NADH, 16 min; bacterial (C. kluyveri) enzyme, not human; AID 1217; inhibition, % at 20 µM;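 active means primary screen inhibition at 20 µM above a set limit, cut at about 50% in these data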;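 further: plate controls were DMSO with full reaction for no effect and wells lacking NADH for full effect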
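controls = No-NADH positive control and DMSO neutral control | system = Clostridium kluyveri diaphorase enzyme | timing = reaction incubation of 16 min at room temperature | signal = resorufin fluorescence 544/590 nm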
Diaphorase act – activates diaphorase or chemically reduces, flagging diaphorase assay artifacts | Diaphorase/resazurin coupled assay, resorufin fluorescence, 16 min; stronger effect = higher value; 1 = vehicle wells, 0 = NADH-free wells | activation factor at 20 µM | 190,000 tested, 0.005% active;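 active means diaphorase activity raised at least twofold by the compound at 20 µM; inactive means activation factor below 2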
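Material: bacterial diaphorase enzyme (C. kluyveri); amount: enzyme 0.07 U/mL final; reagent: NADH substrate 0.114 mM plus resazurin dye 0.1 mM, final; doses: single compound dose of 20 µM, 1% DMSO final; timing: 16 min enzyme reaction, ambient temperature; measured by: fluorescence of resorufin, 544 nm excitation, 590 nm emission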
WT yeast gro inh – growth inhibition of WT yeast, mitochondrial fusion screen; inhibition, % at 10 µM; 190,000 tested, 2.1% active; mitochondrial fusion phenotypic screen, WT strain; in the data active means inhibition above about 58%; tested in S. cerevisiae
ROMK primary – modulators of human ROMK potassium channel; P48048; Tet-inducible ROMK, thallium flux fluorescence; actives lie on both sides; B-score at 10 µM; 130,000 tested, 2% active; AID 1918;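 active means signal ratio slope over the read window, or its plate-corrected B-score, at least 3 SD from the plate mean, either direction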;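 further: B-score of the F/F0 ratio slope over 7 to 12 s after thallium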
Lmaj promast – reduces viability of Leishmania major promastigotes. inhibition, % at 10 µM. AID 1063. resazurin fluorescence viability. 200,000 tested, 9% active; in the data active means inhibition above about 50%;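 further: promastigotes grown with compound for 44 hours at 28 °C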
KCC2 sec1 – confirmation of human KCC2 transport modulators | shares compounds with KCC2 mod | 3,700 tested, 15% active | HEK293-KCC2, thallium flux, FluoZin2 fluorescence; stronger effect = higher value | normalised thallium flux (F/F0 slope) at 10 µM | AID 1713;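 active means thallium flux slope above the same plate's solvent-only control mean plus 3 SD; inconclusive means the two replicate wells disagree; inactive means no significant difference from solvent-only control wells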
KCC2 bumet counter – bumetanide-insensitive thallium flux in KCC2 cells with ouabain, counter-screen; shares compounds with KCC2 mod; HEK293-KCC2 + bumetanide/ouabain, thallium flux FluoZin2; stronger effect = higher value; normalized thallium flux at 10 µM; 3,700 tested, 49% active;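 active means thallium entry rate above the same plate's blocked-transporter control wells by more than 3 SD; inconclusive means the two repeat wells disagree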;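 further: raw slope of fluorescence over initial fluorescence between 10 and 20 s after thallium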
KCC2 secondary2 – confirmation of human KCC2 transport modulators | shares compounds with KCC2 mod | HEK293-KCC2, thallium flux FluoZin2 fluorescence; actives lie on both sides; F/F0 rise rate, 10–20 s post-thallium | normalized thallium flux at 10 µM | 3,700 tested, 23% active | AID 1715;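 active means thallium flux slope more than 3 SD above or below the plate's solvent-only control mean, mostly below; inconclusive means the two repeat wells disagreed; inactive means no significant shift from solvent-only controls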;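 further: raw slope with 0.1% DMSO as baseline and bumetanide as block control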
HEK counter1 – parental HEK flux effect, counter-screen | shares compounds with KCC2 mod | HEK293 parental cells, thallium flux FluoZin2, ouabain; baseline-ratio fluorescence slope, 10–20 s after thallium | thallium flux rate (normalised fluorescence) at 10 µM | 3,700 tested, 46% active;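 active means thallium flux rate significantly above the same plate's solvent-only control wells, beyond their mean plus 3 SD; inconclusive means the two replicate wells gave conflicting results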
KCC2 ouabain – KCC2 (human) modulation, ouabain retest; shares compounds with KCC2 mod; HEK293-KCC2, thallium flux FluoZin2 fluorescence; bidirectional: low = inhibitor, high = activator; raw Tl+ flux slope (below DMSO = inhibition, above = activation) at 10 µM; 3,700 tested, 48% active; AID 1717;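 active means thallium flux slope beyond 3 SD from same-plate DMSO control mean in most replicates, usually higher, sometimes lower; inconclusive means repeat tests gave conflicting results; inactive means no significant difference from controls in most replicates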;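 further: slope of initial-normalized fluorescence between seconds 10 and 20 after thallium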
HEK counter2 – counter-screen for KCC2 modulators: effect in parental HEK293 cells; shares compounds with KCC2 mod; thallium flux FluoZin-2 fluorescence slope; thallium flux slope at 10 µM; 3,700 tested, 33% active; AID 1718;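 active means thallium flux slope above the same plate's solvent-control mean plus 3 SD in both duplicate wells; inconclusive means duplicate wells that disagreed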;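 further: run without ouabain in cells lacking the KCC2 cotransporter; slope of fluorescence scaled to its starting value between 10 and 20 s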
* hit, by the source's call; ? = inconclusive; nt = no result given.

SMILES	KCC2 mod	Diaph inh CS	Diaphorase act	WT yeast gro inh	ROMK primary	Lmaj promast	KCC2 sec1	KCC2 bumet counter	KCC2 secondary2	HEK counter1	KCC2 ouabain	HEK counter2
CCCn1c(NC(=S)Nc2ccccc2)nc2ccccc21	28*	13.3	0.9	24.2	0.271	30.9	?	0.0181*	0.0301	0.0092*	0.0381*	0.00939
Cc1ccc(-c2csc3ncnc(SCc4ccc(C(=O)O)cc4)c23)cc1	140*	19.2	0.8	59.0*	1.69	-3.3	0.00825	0.119*	0.0948*	0.0935*	0.107*	0.0905*
COc1cccc(NC(=O)c2ccc(NCCCN3CCC(C)CC3)c([N+](=O)[O-])c2)c1	-0.164	-6.6	1.1	5.5	-0.377	20.8	nt	nt	nt	nt	nt	nt
COc1ccc(OCC(=O)NC(=S)Nc2ccccc2F)cc1	51.7*	10.8	0.9	12.8	nt	42.5	0.04*	0.0878*	0.049*	0.0279*	0.0508*	0.0326*
CN(C)/C=C1\NC(=S)N(c2ccccc2)C1=O	1.01	18.1	0.8	-10.4	nt	-0.4	nt	nt	nt	nt	nt	nt
Cc1cc(N2C(=O)C(O)=C(C(=O)c3ccco3)C2c2ccc(O)cc2)no1 (centres undefined)	-0.236	19.6	0.8	1.8	nt	-6.8	nt	nt	nt	nt	nt	nt
COc1ccc(N2C(=O)/C(=C/c3cccs3)NC2=S)cc1	8.75*	26.8	0.7	10.0	nt	-5.8	0.0132*	0.0215*	0.0347	0.0236*	0.0317*	0.0112*
S=c1[nH]nc(-c2ccccn2)n1/N=C/c1ccc(Cl)c(Cl)c1	40.9*	nt	nt	nt	nt	nt	0.00562	0.109*	0.0544*	0.0408*	0.0665*	0.0306*
O=C(NN=C1CCCCCC1)c1ccc2c(c1)OCO2	0.465	-4.7	1	-3.9	0.914	-1.1	nt	nt	nt	nt	nt	nt
CC(C)NC(=O)C1CCN(C(=O)C(C(=O)c2ccccc2)n2cc(Cl)ccc2=O)CC1 (centres undefined)	-4.29*	16.6	0.8	0.6	nt	-6.7	0.00981	?	0.0364	0.00963*	0.0237	?
Cc1sc2ncnc(SCC(=O)Nc3nc(-c4ccc(F)c(F)c4)cs3)c2c1C	45*	-20.1	1.2	7.1	0.454	3.0	0.0258*	0.0779*	0.0459*	0.0398*	0.0716*	0.0224*
CC1CCCCC1NC(=O)c1cn(C)c2ccc(S(=O)(=O)N3CCCC3)cc2c1=O (centres undefined)	-0.733	11.6	0.9	12.0	-0.326	37.0	nt	nt	nt	nt	nt	nt
O=C(CSc1nnc(C2CC2)n1Cc1ccccc1)c1cc2ccccc2o1	-3.84*	27.4	0.7	-4.3	-1.03	0.9	0.0066	?	0.0239*	0.0069	?	0.00938
O=C(CN(CCc1ccccc1)C(=O)Cn1nnc(-c2cccs2)n1)NCc1ccco1	-4.08*	19.5	0.8	10.1	nt	5.5	0.00526	0.00504	0.0238*	0.00694	?	0.00978
CC(C)NC(=S)NN=C1c2ccccc2-c2ccccc21	3.17	26.5	0.7	26.4	-0.615	1.1	nt	nt	nt	nt	nt	nt
COc1ccc(NC(=O)c2ccc(S(=O)(=O)N(C)C)cc2)cc1	0.775	8.0	0.9	-1.7	-0.128	1.5	nt	nt	nt	nt	nt	nt
O=C(NCC1CCCO1)c1ccccn1 (centres undefined)	nt	0.4	1	2.2	nt	-2.0	nt	nt	nt	nt	nt	nt
O=C(NC1CCN(C(=S)NCc2ccco2)CC1)NC12CC3CC(CC(C3)C1)C2	0.257	17.6	0.8	-8.6	nt	9.2	nt	nt	nt	nt	nt	nt
Cc1occc1-c1nnc(SCC(=O)N2CCOCC2)n1Cc1ccco1	6.41*	-4.6	1	-11.9	0.016	9.6	0.00924	0.00619	0.0355	0.00797	0.0218	0.0104
S=C1NC2(CCCCCC2)N=C1c1ccccc1	4.62*	11.2	0.9	23.4	-0.155	9.8	0.0104	0.0158*	0.0379	?	?	0.0129
N#C/C(=C\c1ccc(Sc2nc3ccccc3[nH]2)o1)c1ccccc1	0.351	18.7	0.8	36.8	-1.33	18.6	nt	nt	nt	nt	nt	nt
CCOC(=O)Cc1cc(=O)n2[nH]c(-c3ccccc3)c(-c3ccccc3)c2n1	6.01*	4.1	1	8.7	0.645	-10.1	0.00564	0.0183*	0.0311	0.0138*	?	0.0138*
CC1CCN(S(=O)(=O)N2CCC(C(=O)NCc3cccnc3)CC2)CC1	0.136	nt	nt	nt	nt	nt	nt	nt	nt	nt	nt	nt
CC1=CCCC(C)(C)C1/C=C/C(C)=N/NC(=O)c1ccncc1 (centres undefined)	5.29*	1.9	1	16.6	-0.902	14.4	?	0.0459*	0.0317	0.0158*	?	0.0123*
CC1(CCc2ccccc2)NC(=O)N(Cc2nnc(-c3ccccc3Br)o2)C1=O (centres undefined)	nt	3.9	1	13.7	-1.38	20.4	0.00707	0.00438	0.0242*	0.00739	0.0163*	0.0101
SMILES	KCC2 mod	Diaph inh CS	Diaphorase act	WT yeast gro inh	ROMK primary	Lmaj promast	KCC2 sec1	KCC2 bumet counter	KCC2 secondary2	HEK counter1	KCC2 ouabain	HEK counter2
Cc1ccc(Cl)cc1NC(=O)N(C)CCO	0.295	nt	nt	nt	nt	nt	nt	nt	nt	nt	nt	nt
O=C(c1ccc2ccccc2c1)N1CCN(c2ccc(O)cc2)CC1	-3.7*	16.5	0.8	21.4	nt	90.3*	0.0104	0.00623	0.0328	0.00817	0.019	0.0122
C/C(=N\Nc1cc(C)nc(-c2ccccc2O)n1)c1ccccc1O	1.31	nt	nt	nt	nt	nt	nt	nt	nt	nt	nt	nt
OC(C#CCN1CCCCC1)c1ccccc1 (centres undefined)	1.27	12.9	0.9	-11.9	nt	-9.7	nt	nt	nt	nt	nt	nt
Cc1ccc(C(=O)CSc2ncnc3sc4c(c23)CCC(C)C4)cc1 (centres undefined)	4.19*	-0.5	1	-10.9	nt	-4.4	?	0.0374*	0.0365	?	?	0.0122
O=c1c2cccc3c2c(nn1CN1CCOCC1)-c1ccccc1-3	1.15	-8.4	1.1	-0.1	nt	23.3	nt	nt	nt	nt	nt	nt
CN(Cc1ccccc1)c1nc(N)nc(Cl)c1C=O	-4.95*	12.6	0.9	3.2	-3.39	-8.2	0.00721	0.00653	0.0324	0.00394	0.012*	0.0121
N#Cc1nc(COc2ccccc2Cl)oc1NCc1cccnc1	-2.99*	1.9	1	-5.6	nt	-0.2	0.00699	0.00611	0.0302	0.00711	0.0215*	0.0092

Source: PubChem (several laboratories)
